From PubChem BioAssay
Activity calls are given as the source filed them.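 How the source made its calls, unless noted: active means NADPH fluorescence slope more negative than the mean of all samples by about 3 SD, 99.7% confidence; inactive means the rest.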

How the values were obtained:
[1] = inhibitors of TNFa-induced NFkB p65 translocation, primary screen, imaging, HUVEC, MLSMR starter and 10KST1 sets (AID 438;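 active means inhibition above 20% together with a positive visual image hit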;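 further: compound added about 3h40 before a 20 min TNFalpha stimulation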;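 on inhibition: signal is the nuclear over cytoplasmic p65 intensity ratio per well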); conditions: HUVEC TNFa-induced p65 nuclear translocation; cell count: measured here: nuclei count (cytotoxicity indicator), at 2.08 µM; inhibition: at 2 µM, stronger effect = higher value, 0% TNFa-plus-vehicle, 100% no-TNFa wells
[2] = inhibitors of E-selectin induction by TNFa, primary screen, imaging, HUVEC, immunofluorescence, MLSMR starter and 10KST1 sets (AID 487;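 active means visually confirmed hit in the image check and inhibition above 20%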;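 on inhibition: signal is fraction of cell area covered by stained E-selectin grains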;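 on nuclei count: 100% = median nuclei count of all wells on the same plate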); conditions: HUVEC TNFalpha-induced E-selectin immunofluorescence imaging, at 2 µM; inhibition: stronger effect = higher value; nuclei count: measured here: cell number, toxicity
[3] = DUSP6 inhibitors restoring Erk phosphorylation by chemical complementation, primary imaging in DUSP6-transfected HeLa (AID 609;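 active means compounds giving at least 50% inhibition in the cell-based MKP-3 phosphatase rescue imaging test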;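 on inhibition: phospho-Erk level distribution per well compared with pooled transfected vehicle control wells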); conditions: HeLa MKP-3 transfected, phospho-Erk imaging KS statistic, at 10 µM, cells stimulated with TPA for 15 min
[4] = target: Dual specificity protein phosphatase 6 (Homo sapiens) (UniProt Q16828); assay: as above; conditions: HeLa MKP-3 transfected, phospho-Erk imaging KS statistic; at 10 µM; stronger effect = higher value; cells stimulated with TPA for 15 min
Chain of Dual specificity protein phosphatase 6 (Homo sapiens) (Q16828 whole entry, looked up): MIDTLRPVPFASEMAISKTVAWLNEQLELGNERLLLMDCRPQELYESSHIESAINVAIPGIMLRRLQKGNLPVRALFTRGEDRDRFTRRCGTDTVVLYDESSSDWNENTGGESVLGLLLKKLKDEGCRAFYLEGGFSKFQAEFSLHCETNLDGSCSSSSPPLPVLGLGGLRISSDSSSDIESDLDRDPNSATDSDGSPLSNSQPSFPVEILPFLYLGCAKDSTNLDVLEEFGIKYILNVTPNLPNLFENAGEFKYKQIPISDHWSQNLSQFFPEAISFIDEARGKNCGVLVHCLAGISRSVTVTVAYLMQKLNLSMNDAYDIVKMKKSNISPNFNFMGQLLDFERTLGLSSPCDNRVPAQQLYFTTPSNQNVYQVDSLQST

[5] = target: Voltage-gated potassium channel subunit beta-2 (Rattus norvegicus) (UniProt P62483); assay: KvBeta enzyme negative modulators, primary screen, biochemical, NADPH fluorescence (AID 622;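 active means fluorescence slope higher than the sample average by over 3 SD, cut at about -0.22 in these data, passing the limit was not always enough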;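 further: slope of raw intensity against log time taken from 70 to 1610 s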); conditions: recombinant KvBeta, 4-cyanobenzaldehyde reduction, at 10 µM, stronger effect = higher value
Chain of Voltage-gated potassium channel subunit beta-2 (Rattus norvegicus) (P62483 whole entry, looked up): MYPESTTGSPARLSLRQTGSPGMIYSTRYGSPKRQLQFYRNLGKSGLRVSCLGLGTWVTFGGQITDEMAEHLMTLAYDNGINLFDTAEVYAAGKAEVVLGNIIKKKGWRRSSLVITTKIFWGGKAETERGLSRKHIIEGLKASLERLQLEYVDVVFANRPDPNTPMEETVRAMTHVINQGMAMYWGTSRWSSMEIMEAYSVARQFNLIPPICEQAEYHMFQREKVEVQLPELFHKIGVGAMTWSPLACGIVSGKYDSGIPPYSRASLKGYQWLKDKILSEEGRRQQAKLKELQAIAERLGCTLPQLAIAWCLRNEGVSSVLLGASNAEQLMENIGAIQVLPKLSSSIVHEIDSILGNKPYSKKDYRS

[6] = target: Voltage-gated potassium channel subunit beta-2 (Rattus norvegicus) (UniProt P62483); assay: KvBeta positive modulators, primary screen, biochemical, NADPH fluorescence (AID 623); conditions: Recombinant KvBeta, NADPH fluorescence decrease slope, 10 min; at 10 µM; stronger effect = lower value;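 further: fluorescence intensity change per second fitted from 20 to 320 s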
[7] = target: Alpha-2C adrenergic receptor (Homo sapiens) (UniProt P18825); assay: modulators of alpha2C/GIRK thallium flux, primary screen, cell-based, HEK293 alpha2C/GIRK1/2 (AID 624;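 active means fluorescence slope after compound addition differing from the mean of all screened samples at 99.7% confidence, in either direction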;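 further: slope of fluorescence ratio to pre-addition baseline per second over 15 to 24 s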); conditions: thallium flux BTC fluorescence, at 10 µM, actives lie on both sides
Chain of Alpha-2C adrenergic receptor (Homo sapiens) (P18825 whole entry, looked up): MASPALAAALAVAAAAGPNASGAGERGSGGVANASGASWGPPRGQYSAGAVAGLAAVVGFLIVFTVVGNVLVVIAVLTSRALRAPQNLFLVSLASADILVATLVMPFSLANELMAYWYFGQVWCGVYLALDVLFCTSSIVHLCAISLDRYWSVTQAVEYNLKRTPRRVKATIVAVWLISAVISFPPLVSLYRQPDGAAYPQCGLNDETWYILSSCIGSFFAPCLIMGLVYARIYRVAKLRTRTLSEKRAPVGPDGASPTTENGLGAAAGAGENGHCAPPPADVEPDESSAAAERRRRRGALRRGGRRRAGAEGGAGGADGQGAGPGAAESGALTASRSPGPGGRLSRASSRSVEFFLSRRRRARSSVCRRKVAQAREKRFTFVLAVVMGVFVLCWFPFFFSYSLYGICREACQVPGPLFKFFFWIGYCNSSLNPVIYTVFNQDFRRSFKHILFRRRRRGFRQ

[8] = inhibitors of larval lipid processing in zebrafish, primary screen, whole organism, PED6 fluorescence, gall bladder and intestine (AID 686;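 active means a full or partial loss of lipid-probe fluorescence in the fish gall bladder, intestine or both, judged by eye; inactive means no fluorescence loss, or compound toxic to the fish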;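 further: larvae 5 to 7 days old with five fish per well; signal comes from phospholipase A2 cleavage of quenched PED6 carried via bile; overnight exposure to compound and PED6 before scoring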); conditions: Zebrafish larvae PED6 lipid processing, fluorescence scoring; screened at 20 µM (by protocol)
How it was run: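 Test system – live zebrafish larvae aged 5-7 days, whole organism · Buffer or medium – E3 fish medium · Reagent – quenched phospholipase substrate PED6, 100 nM final, ingested by larvae · Doses – 20 µM single dose · Incubation – overnight compound and PED6 incubation · Technique – visual fluorescence microscopy scoring of gall bladder, gut · Read-out basis – visual per-well fluorescence inhibition score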

[9] = inhibitors of Chlamydomonas gravitaxis, primary screen, whole organism, Chlamydomonas reinhardtii, WT vs cilia-less mutant, absorbance, 96-well (AID 463189;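 active means inhibition at or above 50% relative to wild type and mutant plate controls; inactive means inhibition below 50%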;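 further: 0% = wild type cc124 cells in DMSO and 100% = ciliumless bld1 mutant cells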); conditions: OD600 absorbance, 2 days, at 10 µM, stronger effect = higher value
[10] = measured here: cell density z-score
[11] = measured here: nuclear c-Myc green intensity z-score
[12] = measured here: nuclear pErk red intensity z-score, stronger effect = higher value

| SMILES | cell count [1] | inhibition [1] | inhibition [2] | nuclei count [2] [%] | z-score [3, 10] | z-score [3, 11] | z-score [3, 12] | inhibition [4] | fluorescence slope [5] | NADPH fluorescence slope [6] | slope [7] | outcome [8] | inhibition [9] |
| --- | --- | --- | --- | --- | --- | --- | --- | --- | --- | --- | --- | --- | --- |
| CCN(CC)CCN1C(=O)C(=O)/C(=C(/O)c2ccc(F)cc2)C1c1ccncc1 (stereo unspecified) | 519 | -13.3% (inactive) | -36.8% (inactive) | 110 | 0.315 | 0.605 | -0.561 | -11.5% (inactive) | -0.542 (inactive) | -1e-05 (inactive) | 0.00505 (inactive) | inactive | -7.51% (inactive) |
| CCSc1nnc(N(CCC(=O)O)CCC(=O)O)s1 | 371 | -10.5% (inactive) | -116% (inactive) | 155 | 0.0345 | 0.0362 | -1.04 | 7.48% (inactive) | -0.422 (inactive) | -2.2e-05 (inactive) | 0.00562 (inactive) | inactive | -5.02% (inactive) |
| N#CCCN(CCC#N)c1nnc(-c2ccccc2)s1 | 391 | -3.1% (inactive) | -60.9% (inactive) | 159 | 1.49 | 1.59 | -1.79 | 17% (inactive) | -0.384 (inactive) | -3.6e-05 (inactive) | 0.00496 (inactive) | inactive; toxic | 27.2% (inactive) |
| COCCCNC(=O)C(C#N)c1nc2ccccc2nc1N1CCN(Cc2ccccc2)CC1 (stereo unspecified) | 630 | -5.8% (inactive) | -33.3% (inactive) | 156 | -0.882 | -0.494 | -0.556 | -8.27% (inactive) | -0.472 (inactive) | -0.00034 (inactive) | 0.00118 (inactive) | inactive | 33.7% (inactive) |
| CCOc1cccc(-c2nnc3sc(-c4cc(OC)c(OC)c(OC)c4)nn23)c1 | 647 | -9.1% (inactive) | -15.9% (inactive) | 171 | 1.15 | 0.91 | -0.181 | -15% (inactive) | -0.39 (inactive) | -0.000117 (inactive) | 0.00923 (inactive) | inactive | 6.41% (inactive) |
| CN(C)CCCOC(=O)C1c2ccccc2Oc2ccccc21 | 542 | 1.3% (inactive) | 31.3% (inactive) | 169 | -1.43 | -0.729 | 0.0446 | -8.76% (inactive) | -0.329 (inactive) | -1.7e-05 (inactive) | 0.00512 (inactive) | inactive | 8% (inactive) |
| CC(C)c1cc(NCCN2CCOCC2)n2c(nc3ccccc32)c1C#N | 530 | -16.7% (inactive) | -13.5% (inactive) | 100 | 0.71 | 0.53 | -0.442 | 10.1% (inactive) | -0.493 (inactive) | -8.7e-06 (inactive) | 0.00455 (inactive) | inactive | -6.96% (inactive) |
| CCN(CC)CCCn1c(C)cc2c(c1=O)C(c1ccc(OC)c(OC)c1OC)C(C#N)=C(N)O2 (stereo unspecified) | 439 | 13.1% (inactive) | -23% (inactive) | 134 | -1.55 | -0.016 | 0.949 | 2.46% (inactive) | -0.389 (inactive) | -3.6e-05 (inactive) | 0.0068 (inactive) | inactive | -3.45% (inactive) |
| CCOc1cccc(-c2nnc3sc(-c4ccco4)nn23)c1 | 668 | -1.9% (inactive) | -152% (inactive) | 182 | 0.882 | 2.36 | -0.0575 | -13.3% (inactive) | -0.428 (inactive) | -0.000142 (inactive) | 0.00609 (inactive) | inactive | 18.3% (inactive) |
| O=C(O)CCCC(=O)Nc1ccn(-c2ccccc2)n1 | 639 | 3.1% (inactive) | -63.9% (inactive) | 142 | 2.2 | -2.05 | 0.525 | 20.3% (inactive) | -0.486 (inactive) | -2.7e-05 (inactive) | 0.00622 (inactive) | inactive | 11.2% (inactive) |
| COc1ccc(OC)c(C2=Nn3c(nnc3-c3ccco3)SC2)c1 | 675 | 1.9% (inactive) | -139% (inactive) | 150 | -0.0454 | 1.22 | 0.484 | -2.47% (inactive) | -0.399 (inactive) | -0.000127 (inactive) | 0.00666 (inactive) | inactive | -10.3% (inactive) |
| Cc1nnc(C)n1/N=C/c1cccn1C | 300 | -9.7% (inactive) | -14.9% (inactive) | 136 | -0.977 | 2.09 | -1.42 | 3.5% (inactive) | -0.412 (inactive) | -0.00014 (inactive) | 0.00647 (inactive) | inactive | -5.16% (inactive) |
| CN1CCN(C(=O)CSc2nc(-c3cccs3)ccc2C#N)CC1 | 625 | -11.3% (inactive) | 21.9% (inactive) | 138 | -0.668 | -0.886 | -0.831 | 6.04% (inactive) | -0.299 (inactive) | -1.3e-05 (inactive) | 0.00609 (inactive) | inactive | 21.2% (inactive) |
| CCOP(=O)(c1ccccc1)c1nc(-c2ccc(F)cc2)oc1N1CCCCC1 (stereo unspecified) | 658 | 1.8% (inactive) | -100% (inactive) | 136 | 0.739 | -0.227 | 1.53 | 4.25% (inactive) | -0.529 (inactive) | -0.000105 (inactive) | 0.00389 (inactive) | inactive | 2.55% (inactive) |
| Cc1cc(C)n(C(=O)CN2C(=O)CCC2=O)n1 | 406 | -19% (inactive) | -169% (inactive) | 155 | -0.373 | -0.831 | -0.956 | -5.62% (inactive) | -0.249 (inactive) | 1.9e-05 (inactive) | 0.00506 (inactive) | inactive | 17.3% (inactive) |
| N#Cc1ccc(-c2ccco2)nc1SCC(=O)c1ccc(Cl)cc1 | 431 | 0% (inactive) | -80.7% (inactive) | 138 | -1.49 | -0.417 | 1.23 | 7.83% (inactive) | -0.288 (inactive) | -2.9e-05 (inactive) | 0.00718 (inactive) | inactive | -1.61% (inactive) |
| CC1CCN(c2oc(-c3ccccc3Cl)nc2C#N)CC1 | 601 | -11.3% (inactive) | 36.1% (inactive) | 153 | -0.563 | 0.859 | 0.215 | -0.674% (inactive) | -0.397 (inactive) | -0.000144 (inactive) | 0.00562 (inactive) | inactive | 4.67% (inactive) |
| CC(=O)c1cc(CN2CCCCC2)cc(OC(C)C)c1 | 667 | -6.7% (inactive) | -53.2% (inactive) | 172 | 0.66 | -1.57 | 1.24 | -3.98% (inactive) | -0.505 (inactive) | -5.3e-05 (inactive) | 0.00431 (inactive) | inactive | 10.4% (inactive) |
| COc1ccc(C(CC(=O)N2CCOCC2)C(C)C)cc1 (stereo unspecified) | 486 | 10.6% (inactive) | -31.9% (inactive) | 97.9 | -1.63 | 1.26 | -0.603 | -5.26% (inactive) | -0.476 (inactive) | -7e-06 (inactive) | 0.00515 (inactive) | inactive | 19.8% (inactive) |
| COc1ccc(C2C(C#N)=C(N)Oc3n[nH]c(C)c32)cc1CSc1ccccn1 (stereo unspecified) | 648 | -1.9% (inactive) | 9.1% (inactive) | 168 | -0.678 | 1.17 | -0.733 | -5.62% (inactive) | -0.412 (inactive) | -3.1e-05 (inactive) | 0.00563 (inactive) | inactive | -9.39% (inactive) |
| Cc1ccc2[nH]c3c(N4CCN(Cc5ccccc5)CC4)ncnc3c2c1 | 328 | -7.3% (inactive) | -11.9% (inactive) | 148 | 0.594 | 0.553 | -0.309 | 10.5% (inactive) | -0.403 (inactive) | -0.000135 (inactive) | 0.00442 (inactive) | inactive; toxic | 38.4% (inactive) |
| CCCOc1ccc(/C(O)=C2/C(=O)C(=O)N(CCCN3CCOCC3)C2c2ccncc2)cc1 (stereo unspecified) | 398 | -0.5% (inactive) | -151% (inactive) | 145 | 0.781 | 0.803 | -0.95 | -8.27% (inactive) | -0.341 (inactive) | -1.2e-05 (inactive) | 0.0051 (inactive) | inactive | 0.312% (inactive) |
| CC(=O)Nc1cc2c(cc1Br)OCCO2 | 524 | -18.7% (inactive) | -80.8% (inactive) | 169 | -0.0183 | 1.62 | -0.826 | 16.1% (inactive) | -0.519 (inactive) | -3.4e-05 (inactive) | 0.00516 (inactive) | inactive | 33.1% (inactive) |
| CC1(C)CN(O)CCN1O | 325 | -5.3% (inactive) | -130% (inactive) | 104 | -0.173 | -0.721 | -0.0914 | -10.1% (inactive) | -0.452 (inactive) | -1.8e-06 (inactive) | 0.00611 (inactive) | inactive | 12% (inactive) |
| COc1ccc2[nH]c(C)c(C(=O)CN3CC(C)OC(C)C3)c2c1 (stereo unspecified) | 551 | -0.3% (inactive) | -1% (inactive) | 143 | -0.788 | 1.62 | -0.00446 | 3.5% (inactive) | -0.194 (inactive) | 2.2e-05 (inactive) | 0.00534 (inactive) | inactive | 7.59% (inactive) |
| COC(=O)CN(c1cc(OC)ccc1OC)S(=O)(=O)c1ccc(OC)c(OC)c1 | 365 | -5% (inactive) | -37.1% (inactive) | 130 | -0.822 | 0.297 | -0.958 | -2.59% (inactive) | -0.417 (inactive) | -0.000193 (inactive) | 0.00438 (inactive) | inactive | -0.193% (inactive) |
| O=CNC(=O)c1ccccc1C(=O)O | 545 | -5.9% (inactive) | -60.7% (inactive) | 162 | 1.01 | -0.571 | -1.1 | 11.9% (inactive) | -0.522 (inactive) | -2.4e-05 (inactive) | 0.00526 (inactive) | inactive | 28.5% (inactive) |
